Series [1] deals with HT-29, SW480, and HCT116 human colon cancer cell lines. Kind of series: Cell Titer Glo growth assay, colon tumor cell lines. Particulars: for HT-29 growth inhibition: NSAID panel; for effect on colon tumor cell growth: PDE isozyme specific inhibitors; for IC50: Homo sapiens, 72 h, read-out: growth inhibition IC50, range over cell lines. The class given is cell-based.
Series [2] concerns cGMP PDE in HT-29 human colon tumor cell lysates. Kind of series: cGMP PDE scintillation proximity assay in HT-29 lysate. The class given is biochemical. The note with it: HT-29 cell lysates; for effect on cGMP PDE activity: NSAID panel; for IC50: read-out: IC50 cGMP PDE, scintillation proximity assay. A digest of the protocol: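 The reaction was stopped with scintillation proximity beads that bind the labeled product, then counted.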
On the technique in general: Scintillation proximity formats need no separation of bound from free tracer.

The subject of series [3] is intracellular cGMP levels in colon tumor cells. The note with it: cited from earlier work.
Series [4] relates to cGMP hydrolysis in HT-29 cell lysate. In words: IMAP fluorescence polarization PDE assay, cGMP hydrolysis in HT-29 lysate. The class given is biochemical, human. The note with it: HT-29 cell lysates; concentration not given. In short, it runs like this: (§1)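 HT-29 or FHC cells were lysed in ice-cold 20 mM Tris-acetate, 5 mM Mg acetate, 1 mM EGTA, 0.8% Triton X-100, 50 mM NaF, protease inhibitors, pH 7.4. Lysates were cleared at 10,000g, 10 min, 4°C, and protein measured by BCA. PDE activity was read by IMAP fluorescence polarization, with Fl-cAMP and TAMRA-cGMP as substrates so cAMP and cGMP hydrolysis were measured together.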
On the technique in general: Polarisation of emitted light reports the rotation of a fluorescent probe.

In series [5] the test system is cAMP hydrolysis in HT-29 cell lysate. In words: IMAP fluorescence polarization PDE assay, cAMP hydrolysis in HT-29 lysate. The class given is biochemical, human.
Series [6] relates to cGMP PDE activity in lysates from HT-29 tumors established in athymic mice. Kind of series: cGMP PDE in HT-29 tumor homogenates versus normal rat colonic mucosa. The note with it: HT-29 tumor lysate vs normal rat colonic mucosa lysate. The class given is biochemical, human.
Series [7] concerns cyclinD1 and survivin expression in SW480 cells. In words: Western blot of cyclin D1 and survivin. The class given is cell-based, human. The note with it: time-dependent. A digest of the protocol:
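SW480 lysate (ice-cold Tris-acetate/Triton X-100/NaF buffer, pH 7.4, cleared at 10,000g, 4°C) was loaded at 30 μg protein per lane. Proteins were separated by 12% SDS-PAGE and transferred to nitrocellulose, blocked with 5% BSA in TBS/0.05% Tween-20, and probed for cyclin D1 and survivin, with β-actin as loading control.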
A general note: A western blot detects proteins with antibodies after separation by electrophoresis.

Series [8] has as its system Tcf/Lef-mediated transcription in HT-29, HCT-116, and SW480 colon cancer cells. In words: TOPFlash luciferase reporter assay. The class given is cell-based, human. The note with it: HT-29, HCT-116, SW480, 24 hours. In short, it runs like this:
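Cells were transiently co-transfected with the TOPFlash luciferase construct and a β-galactosidase expression vector, then treated for 24 h. After lysis, luciferase and β-galactosidase activities were measured, and luciferase was normalized to β-galactosidase.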

Series [9] is described as follows: Plasma levels of sulindac and metabolites. The note with it: for concentration at 6 h: mouse, plasma, po, 50 mg/kg. The class given is in vivo.
Series [10] addresses T1, Purified ovine COX-1 (Ovis aries, UniProt P05979).
T1 sequence (P05979 25-600): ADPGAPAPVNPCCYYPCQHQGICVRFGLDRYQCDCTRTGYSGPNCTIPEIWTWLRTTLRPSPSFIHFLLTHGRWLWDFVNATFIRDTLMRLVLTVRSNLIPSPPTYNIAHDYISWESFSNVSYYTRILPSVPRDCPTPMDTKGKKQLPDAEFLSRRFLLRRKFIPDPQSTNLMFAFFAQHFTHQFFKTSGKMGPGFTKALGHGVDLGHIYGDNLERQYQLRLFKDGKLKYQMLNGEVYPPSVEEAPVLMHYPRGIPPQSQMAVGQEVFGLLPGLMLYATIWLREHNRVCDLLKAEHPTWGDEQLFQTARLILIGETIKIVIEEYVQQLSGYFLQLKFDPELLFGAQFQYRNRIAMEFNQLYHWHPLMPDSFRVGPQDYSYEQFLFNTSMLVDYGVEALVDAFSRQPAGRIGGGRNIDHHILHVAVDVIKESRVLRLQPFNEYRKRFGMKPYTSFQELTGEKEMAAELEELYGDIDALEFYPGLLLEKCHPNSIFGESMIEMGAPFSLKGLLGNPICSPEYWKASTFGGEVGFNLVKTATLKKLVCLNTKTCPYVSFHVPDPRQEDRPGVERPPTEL
Kind of series: COX-1 inhibition, purified enzyme. The class given is biochemical. The note with it: read-out: IC50 COX-1.

Series [11] relates to human HT-29 colon tumor xenograft. In words: HT-29 colon tumor xenograft efficacy. Particulars: 50 mg/kg once daily oral gavage. The class given is in vivo, male NCr-nu/nu athymic mice. A digest of the protocol:
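Male NCr-nu/nu mice, 5–6 weeks old, were implanted subcutaneously with HT-29 tumor fragments; 10 mice per group, vehicle-treated control. Dosing started at tumor size 75–200 mg: 50 mg/kg oral gavage once daily for 40 days, as a suspension in 0.5% CMC, 0.25% Tween 80 in water. Tumor dimensions and body weight were measured twice weekly; mortality checked daily.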

The subject of series [12] is HT-29 cells. In words: 3H-thymidine incorporation proliferation assay. The class given is cell-based, human. The note with it: read-out: IC50 Proliferation, 72 hours, tritiated thymidine assay. In short, it runs like this: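 HT-29 cells (>95% viable by trypan blue) were treated for 72 h in total. 1 μCi ³H-thymidine was added at 56 h and incubation continued 16 h at 37°C. DNA was harvested onto filters and uptake counted by scintillation.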

Series [13] addresses T2, Purified ovine COX-2 (Ovis aries, UniProt P79208).
T2 sequence (P79208 17-603): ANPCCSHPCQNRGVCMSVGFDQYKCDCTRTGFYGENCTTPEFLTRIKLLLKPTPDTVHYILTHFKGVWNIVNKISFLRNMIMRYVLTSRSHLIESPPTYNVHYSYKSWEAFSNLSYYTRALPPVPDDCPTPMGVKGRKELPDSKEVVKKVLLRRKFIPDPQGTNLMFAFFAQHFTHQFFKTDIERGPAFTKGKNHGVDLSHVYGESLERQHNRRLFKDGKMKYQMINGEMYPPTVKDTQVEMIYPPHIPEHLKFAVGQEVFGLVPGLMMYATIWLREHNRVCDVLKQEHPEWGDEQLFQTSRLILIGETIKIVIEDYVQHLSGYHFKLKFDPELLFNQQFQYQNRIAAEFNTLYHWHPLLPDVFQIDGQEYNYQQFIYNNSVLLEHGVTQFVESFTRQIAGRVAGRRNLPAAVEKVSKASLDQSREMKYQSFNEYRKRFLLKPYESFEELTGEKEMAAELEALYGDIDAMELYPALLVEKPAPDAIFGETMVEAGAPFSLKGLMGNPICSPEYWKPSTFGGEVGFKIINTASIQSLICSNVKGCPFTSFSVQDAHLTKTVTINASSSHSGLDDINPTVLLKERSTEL
Kind of series: COX-2 inhibition, purified enzyme. The class given is biochemical. The note with it: read-out: IC50 COX-2.

The nature of series [14]: Tolerance study. The class given is in vivo. The note with it: daily oral gavage for 20 days; no deaths or significant weight loss.
Series [15] deals with cGMP PDE in FHC lysates. Kind of series: IMAP fluorescence polarization PDE assay, cGMP hydrolysis in FHC lysate. The note with it: FHC lysate compared with HT-29 lysate. The class given is biochemical, human. A digest of the protocol: as §1
Series [16] concerns the target recombinant PDE2 (Homo sapiens, UniProt O00408). In words: Recombinant PDE2 inhibition. The class given is biochemical. Particulars: recombinant isozyme, cAMP as substrate; data not shown.
The test system of series [17] is recombinant PDE3. Kind of series: Recombinant PDE3 inhibition. The class given is biochemical. The note with it: recombinant isozyme, cAMP as substrate; data not shown.

Consider 18 molecules from PMC2955813 (Cancer prevention research (Philadelphia, Pa.), 2010).

Sequence of recombinant PDE2 (O00408 whole entry): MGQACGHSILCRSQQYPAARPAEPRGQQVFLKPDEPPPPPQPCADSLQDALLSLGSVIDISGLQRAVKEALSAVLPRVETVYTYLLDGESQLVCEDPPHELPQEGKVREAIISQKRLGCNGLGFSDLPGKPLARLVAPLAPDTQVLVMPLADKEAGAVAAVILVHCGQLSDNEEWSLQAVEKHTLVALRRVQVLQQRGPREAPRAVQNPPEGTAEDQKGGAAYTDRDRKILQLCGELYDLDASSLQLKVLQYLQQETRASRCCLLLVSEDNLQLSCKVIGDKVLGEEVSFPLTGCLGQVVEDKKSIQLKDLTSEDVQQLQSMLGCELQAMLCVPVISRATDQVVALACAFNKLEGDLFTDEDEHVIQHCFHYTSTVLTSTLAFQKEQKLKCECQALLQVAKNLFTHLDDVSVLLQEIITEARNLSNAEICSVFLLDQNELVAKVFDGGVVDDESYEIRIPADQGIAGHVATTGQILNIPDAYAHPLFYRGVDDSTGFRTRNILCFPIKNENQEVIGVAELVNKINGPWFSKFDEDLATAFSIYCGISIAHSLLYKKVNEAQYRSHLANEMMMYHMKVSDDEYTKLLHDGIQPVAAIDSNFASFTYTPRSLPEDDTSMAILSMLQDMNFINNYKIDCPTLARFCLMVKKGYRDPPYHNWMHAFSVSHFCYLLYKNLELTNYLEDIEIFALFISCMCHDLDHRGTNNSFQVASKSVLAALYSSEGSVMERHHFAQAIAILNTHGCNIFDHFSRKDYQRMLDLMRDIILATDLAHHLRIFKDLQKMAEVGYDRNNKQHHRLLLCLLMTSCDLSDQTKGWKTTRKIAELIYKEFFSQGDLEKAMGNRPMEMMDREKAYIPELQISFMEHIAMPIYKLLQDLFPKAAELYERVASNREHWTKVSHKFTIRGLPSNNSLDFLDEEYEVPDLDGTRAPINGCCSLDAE

With `CN1C(C(=O)Nc2ccccn2)=C(O)c2ccccc2S1(=O)=O` [piroxicam], the HT-29 growth inhibition entry in series [1] is listed as “low potency”. Moreover, the “effect on cGMP PDE activity” value in series [2] is recorded as “did not affect cGMP PDE activity”.
As for `C=C[C@@]1(C)CC(=O)[C@]2(O)[C@@]3(C)[C@@H](O)CCC(C)(C)[C@@H]3[C@H](O)[C@H](OC(C)=O)[C@@]2(C)O1` [forskolin], the effect on growth entry in [1] (HT-29, SW480, HCT116, 72 hours, concentrations up to 100 μM) is “did not significantly affect growth”.
For the molecule `CCCCC1C(=O)N(c2ccccc2)N(c2ccccc2)C1=O` [phenylbutazone], the HT-29 growth inhibition entry in [1] is “low potency”. In series [2], the “effect on cGMP PDE activity” value is recorded as “did not affect cGMP PDE activity”.
As for `O=C(O)C1CCN(c2nc(NCc3ccc4c(c3)OCO4)c3cc(Cl)ccc3n2)CC1` [E4021], the “increase in intracellular cGMP levels” value in [3] is listed as “unable to induce a significant increase”.
As for `CCCc1nn(C)c2c(=O)[nH]c(-c3cc(S(=O)(=O)N4CCN(C)CC4)ccc3OCC)nc12` [sildenafil], the “inhibition of cGMP PDE activity in HT-29 lysate” value (from here on “inhibition of cGMP PDE activity”) in [4] was 42%. Also, the “effect on colon tumor cell growth” value in [1] (HT-29, SW480, HCT116) is “did not affect colon tumor cell growth”.
With `CS(=O)(=O)c1ccc(C2=C(c3ccccc3)C(=O)OC2)cc1` [Rofecoxib, rofecoxib], the IC50 in series [2] is more than 300 µM.
On to `Clc1cccc(Nc2nnc(-c3ccccc3)c3ccccc23)c1` [MY5445, 1-(3-chloroanilino)-4-phenylphthalazine], for which the IC50 in [1] is 8 to 18 µM. For the same molecule, the “effect on cAMP hydrolysis” value in series [5] is “without substantially affecting cAMP hydrolysis”. Also, in series [6], the “fold greater potency for tumor cGMP PDE compared to normal tissue” value was “more than 10 fold”. In [7], the “expression of cyclinD1 and survivin” value is “significant reduction”. The Tcf/Lef-mediated transcription entry in series [8] is given as “significant reduction”.
As for `CCCCCC[C@@H]([C@@H](C)O)n1cnc2c(N)ncnc21` (racemic) [EHNA], the “inhibition of cGMP PDE activity” value in series [4] is given as “less than 12%”. Also, the “effect on colon tumor cell growth” value in series [1] (HT-29, SW480, HCT116) is on record as “only MY5445 was found to inhibit colon tumor cell growth”.
For `COc1ccc2c(c1)c(CC(=O)O)c(C)n2C(=O)c1ccc(Cl)cc1` [Indomethacin, indomethacin], the IC50 in series [2] turned out to be 24 µM.
With `CC1=C(CC(=O)O)c2cc(F)ccc2/C1=C\c1ccc(S(C)(=O)=O)cc1` [Sulindac sulfone, sulindac sulfone], the concentration at 6 h in series [9] was determined as 8.9 ± 1.2 µM. Also, in [2], the IC50 turned out to be 95.9 µM.
On to `CCOC(=O)C1=C[C@]2(CC)CCCN3CCc4c(n1c1ccccc41)[C@@H]32` [vinpocetine], for which, in series [1] (HT-29, SW480, HCT116), the “effect on colon tumor cell growth” value is on record as “only MY5445 was found to inhibit colon tumor cell growth”.
Turning to `CC1=C(CC(=O)O)c2cc(F)ccc2/C1=C\c1ccc([S+](C)[O-])cc1` (stereo not shown) [Sulindac sulfoxide, sulindac], the IC50 in series [10] is more than 300 µM; in series [12], 224 µM; in [13], more than 300 µM; in [2] it was 120 µM. The “reduction of tumor growth” value in series [11] (end of treatment, vs vehicle) was “approximately 55%”. Besides, the “effect on body weight” value in series [11] (not shown) was “without affecting body weight”. The plasma level in series [9] (6 hours following a single oral dose of sulindac at 50 mg/kg) was found to be 23.1 ± 5.5 µM. The maximum tolerated dosage result in series [14] is “approximately 50 mg/kg”.
`CSc1ccc(/C=C2/C(C)=C(CC(=O)O)c3cc(F)ccc32)cc1` [Sulindac sulfide, sulindac sulfide]: the IC50 is 73 to 85 µM in series [1], 33.9 µM in series [12] and 19.7 µM in [2]. For the same molecule, the “cGMP PDE inhibition in FHC lysate” value in series [15] is reported as “reduced sensitivity”. Besides, the “cAMP hydrolysis by PDE2” value in [16] was “did not significantly inhibit”. The “effect on cAMP hydrolysis” value in series [5] was “appreciably higher concentrations were necessary”. For the same molecule, the concentration at 6 h in series [9] was determined as 36.7 ± 10.2 µM. Also, the “expression of cyclinD1 and survivin” value in series [7] is “significant reduction”. Besides, the Tcf/Lef-mediated transcription result in series [8] is reported as “significant reduction”. Further, in series [17], the “cAMP hydrolysis by PDE3” value is “did not significantly inhibit”.
On to `CN1CC(=O)N2[C@H](c3ccc4c(c3)OCO4)c3[nH]c4ccccc4c3C[C@@H]2C1=O` [tadalafil], for which, in series [1] (HT-29, SW480, HCT116), the “effect on colon tumor cell growth” value was “did not affect colon tumor cell growth”.
As for `Cc1ccc(-c2cc(C(F)(F)F)nn2-c2ccc(S(N)(=O)=O)cc2)cc1` [celecoxib], in series [1], the HT-29 growth inhibition entry is listed as “did inhibit tumor cell growth”. Also, the “effect on cGMP PDE activity” value in series [2] is “inhibited cGMP PDE”.
`COc1ccc(C2CNC(=O)C2)cc1OC1CCCC1` (stereo not shown) [rolipram]: the “effect on colon tumor cell growth” value in series [1] (HT-29, SW480, HCT116) was “only MY5445 was found to inhibit colon tumor cell growth”.
`CC(=O)Oc1ccccc1C(=O)O` [aspirin]: the HT-29 growth inhibition entry in [1] is “low potency”. Besides, the “effect on cGMP PDE activity” value in [2] is given as “did not affect cGMP PDE activity”.
`Cc1[nH]c(=O)c(C#N)cc1-c1ccncc1` [milrinone]: in series [4], the “inhibition of cGMP PDE activity” value is on record as 31%. Also, in series [1] (HT-29, SW480, HCT116), the “effect on colon tumor cell growth” value is recorded as “only MY5445 was found to inhibit colon tumor cell growth”.
